Measured values gathered from unrelated publications.
Compare with care: the assays were run in different laboratories.
Target: Sodium-dependent noradrenaline transporter (SLC6A2, Homo sapiens, UniProt P23975)

SMILES | test | test system | conditions | inhibition
CN(CCN1CCC(OC(=O)Nc2ccccc2-c2ccccc2)CC1)C(=O)c1ccc(CN2CCC(C(N)=O)CC2)cc1 | ligand displacement, radioligand | – | 1 µM | 1%
Clc1ccc2c(C3CCN(CCc4c[nH]c5ccccc45)CC3)c[nH]c2c1 | ligand displacement, radioligand | – | 10 µM | 90%
Cc1noc([C@H]2C[C@@H](c3ccc(C(F)(F)F)cc3)CN(C(=O)N3CCS(=O)(=O)C3)C2)n1 | cell-free assay | – | 10 µM | -20.2%
CC(C)(C)c1ccc(C(=O)Nc2cc(Cl)c(-c3ccccc3)cc2C(=O)O)cc1 | ligand displacement, radioligand | – | 10 µM | 91%
CC(C)N1CCC[C@H]1CNC(=O)c1cn(C2CCCC2)c(=O)c2c1c1ccccc1n2C | ligand displacement, radioligand | – | 10 µM | 28%
COc1ccc(S(=O)(=O)N2CCCCC2)cc1C | ligand displacement, radioligand | – | 10 µM | < 30%
COc1ccc(C(CN(C)C)C2(O)CCCCC2)cc1 (stereo not drawn) | transporter uptake, inhibitor | HEK293 | 1 µM | 28.8%
O=C(Nc1cccnn1)N1CCN([C@@H]2CCOc3cc(C(F)(F)F)ccc32)CC1 | ligand displacement | – | 20 µM | 15%
Fc1ccc(C(OCCN2CCN(CCCc3ccccc3)CC2)c2ccc(F)cc2)cc1 | transporter uptake, inhibitor | HEK293 | 1 µM | 89.9%
CS(=O)(=O)N1CCCC(NC(=O)[C@H](CCC2CCCCC2)NC(=O)c2ccc(CNC(=O)c3cnc4ccccn34)cc2)C1 (stereo partly drawn) | cell-free assay | – | 10 µM | 3%
COCc1c(-c2cc3cc(C)cc(OC)c3s2)c2c(N)ncnn2c1CN1CCNC(=O)C1 | ligand displacement, radioligand | – | 10 µM | 47%
CCN(CC)CCCC[C@H](NC(=O)[C@H](CC(C)C)NC(=O)[C@H](C)NC(=O)[C@H](Cc1ccccc1)NC(=O)c1ccc(C(C)(C)C)cc1)C(=O)N[C@@H](CO)C(=O)OC | ligand displacement, radioligand | – | 10 µM | -13%
